FLuc stim CS: FLuc activators, initial screening, artefact control for FLuc-dependent activation tests, biochemical, ATPlite luminescence; ATPlite luciferase biochemical, 10 min; 0 = ATP-free wells, 1 = DMSO control; 200,000 tested, under 10 active; Luciferin 4-monooxygenase (Photinus pyralis), P08659; AID 1027, 2008; activation factor at 10 µM;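 active means luciferase activation factor, scaled between plate controls, of at least 2 with compound at 10 µM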
Target sequence (P08659 whole entry, looked up): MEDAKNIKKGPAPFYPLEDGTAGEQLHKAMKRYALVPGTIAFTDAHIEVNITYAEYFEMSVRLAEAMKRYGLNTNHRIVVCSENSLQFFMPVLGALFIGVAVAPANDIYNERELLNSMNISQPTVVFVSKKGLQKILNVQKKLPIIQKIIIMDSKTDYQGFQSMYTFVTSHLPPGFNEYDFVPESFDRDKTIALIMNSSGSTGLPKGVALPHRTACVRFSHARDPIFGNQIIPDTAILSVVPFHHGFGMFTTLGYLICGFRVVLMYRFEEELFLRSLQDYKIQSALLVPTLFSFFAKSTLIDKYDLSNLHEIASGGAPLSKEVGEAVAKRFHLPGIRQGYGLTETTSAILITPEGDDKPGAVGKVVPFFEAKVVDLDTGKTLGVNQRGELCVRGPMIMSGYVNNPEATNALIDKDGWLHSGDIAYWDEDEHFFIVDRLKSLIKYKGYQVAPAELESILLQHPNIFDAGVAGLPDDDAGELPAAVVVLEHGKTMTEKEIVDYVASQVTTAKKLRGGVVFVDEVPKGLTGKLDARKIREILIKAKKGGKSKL
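assay system = Luciferase/luciferin detection reagent, cell-free biochemical luciferase assay | also added = ATP substrate | times = 10 min post-reagent at room temperature | measured by = luminescence from luciferase reaction | measure = luciferase activation, seen as luminescence increase over controls | benchmarks = low control with PBS replacing ATP, high control enzyme plus ATP without compound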
FLuc inh counter: firefly luciferase enzyme inhibitors, primary screen, artefact control for luciferase-based inhibitor screens, biochemical, luminescence, ATPLite. Luciferin 4-monooxygenase (Photinus pyralis), P08659. 10 min. inhibition, % at 10 µM. 200,000 tested, 1.5% active;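 active means inhibition above about 50% when tested at 10 µM, limit read from the data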
PPC-1+TRAIL kill: compounds killing PPC-1 cancer cells with TRAIL present, primary screen, TRAIL potentiator project, ATPLite luminescence, uHTS | PPC-1 cells + TRAIL, ATPLite viability luminescence | cell killing (% activity), % at 4 µM or 5 µM | 220,000 tested, 0.41% active;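 active means cell killing above 50% in the first pass at 4 µM, then a duplicate retest at 5 µM averaging 50% or more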;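 further: plate controls were cells with TRAIL plus DMSO for no effect and medium-only wells lacking cells for full effect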
TRAIL sens C8: viability loss with TRAIL in NB7+C8 cells, primary screen, TRAIL sensitizer project, cell-based, ATPlite luminescence; inhibition (viability loss, TRAIL sensitization), % at 10 µM; 360,000 tested, 1% active; AID 624354, 2012;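 active means compounds causing at least 50% loss of cell viability in the single-dose screen, relative to plate controls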
An asterisk follows results filed as active; x = no result given. The list is not random: actives were taken first. Their share in the collection is about 1.6%.

SMILES | FLuc stim CS | FLuc inh counter | PPC-1+TRAIL kill | TRAIL sens C8
COc1ccccc1N=Nc1nc(-c2ccccc2)c(-c2ccccc2)[nH]1 | 0.9 | 5 | -2 | -5
CSc1ccc(C2NC(=O)c3ccccc3N2)cc1 (configuration not stated) | x | x | x | 51*
O=C(Nc1ccc(NC(=O)C2CC2)nc1)c1ccccn1 | 0.4 | 62* | 2 | 40
CCCCCN=C(N)N/N=C/c1c[nH]c2ccc(OC)cc12 | x | x | x | 94*
O=C(N/N=C/c1ccc([N+](=O)[O-])cc1)c1cc(C2CC2)[nH]n1 | x | x | x | 8
COc1cccc(CNC(=O)[C@@H]2CCCN2C(=O)[C@@H]2CCCN2C(=O)c2cccc(OC)c2)c1 | x | x | x | -8
Cc1ccc(NC(=O)C2CCC(N3C(=O)C4CCCCC4C3=O)CC2)cc1 (configuration not stated) | x | x | x | 7
Cc1ccc(NCc2nc3ccccc3n2C)cc1 | 0.3 | 70* | 44 | -7
O=C(N/N=C/c1ccc(O)c(O)c1)N/N=C/c1ccc(O)c(O)c1 | x | x | x | 55*
O=C(O/N=C1/CCSc2ccccc21)c1ccccc1 | 0.3 | 75* | 23 | -4
Cc1coc2c1C(=O)C(=O)c1c-2ccc2c(C)cccc12 | x | x | 28 | 54*
CCOC(=O)c1[nH]c(C)c(C(=O)OCC(=O)N2CC(=O)Nc3ccccc32)c1C | 1 | 3 | 1 | -9
Cc1ccc(C(=O)/C=C/Nc2ccccn2)cc1 | x | x | x | 82*
Clc1cccc(-c2nnc(-c3ccccc3)o2)c1 | 0.3 | 73* | 25 | 46
Clc1ccc(-c2cc(-c3ccccc3)on2)cc1 | x | x | x | 18
COc1ccc(/C=C(/NC(=O)c2ccc(Br)o2)C(=O)Nc2cccc(C(=O)O)c2)cc1 | x | x | x | -9
CCCCCCNC(=O)c1c(O)c2cccc3c2n(c1=O)CCC3 | 1.1 | -8 | 26 | -9
CCN1CCN(Cc2ccc(NC(=O)Nc3cccs3)cc2)CC1 | 0.3 | 74* | 7 | 32
COc1cccc(/C=N/Nc2nn3cnnc3c3ccccc23)c1 | 0.3 | 71* | 37 | 64*
C/C(=N/NC(=O)c1ccco1)c1cccc(NC(=O)c2ccc(C)o2)c1 | 0.8 | 25 | 21 | 14
Cc1ccc2c(c1)-c1nc3ccccc3cc1C2=NC1CCCCC1 | 0.9 | 5 | 25 | 51*
COc1ccc(NC(=O)Nc2nc(C(N)C3CCCCC3)cs2)cc1 (configuration not stated) | x | x | x | 14
NC(=O)C1CCN(C(=O)C2CCC(=O)N(C3CCCCCC3)C2)CC1 (configuration not stated) | x | x | x | -19
O=C1C(C=Nc2ccccc2O)=C(O)c2ccccc21 | 0.2 | 85* | 24 | 46
CCOc1ccccc1NC(=O)NC(=O)N(C)S(=O)(=O)c1ccc(C)cc1 | 1.1 | -9 | -15 | -5
SMILES | FLuc stim CS | FLuc inh counter | PPC-1+TRAIL kill | TRAIL sens C8
N/C(=N\OC(=O)COc1ccc(Cl)cc1Cl)c1ccccn1 | 0.5 | 50 | 41 | 54*
CCN(CC(=O)N1CCc2ccccc2C1)S(=O)(=O)c1ccc2ccccc2c1 | 1.1 | -6 | 23 | 55*
Cc1ccc(S(=O)(=O)NCC(=O)NCC(=O)N(C)Cc2ccc3ccccc3c2)cc1C | x | x | x | -7
CC(=O)N1CCN(c2ccc(NC(=O)c3ccc(C)cc3)cc2)CC1 | 1 | -2 | 4 | 2
COc1cc(C2Nc3ccccc3C(=O)N2c2ccccc2OC)ccc1O (configuration not stated) | 1 | -2 | 14 | 3
O=C1c2cccc3cc([N+](=O)[O-])cc(c23)C(=O)N1CCN1CCCC1 | x | x | 25 | 59*
COc1ccc(Oc2c(Cl)cnn(-c3ccc(F)cc3)c2=O)cc1 | 1 | 0 | 7 | 87*
Nc1ccc(-c2nc3ccc(-c4nc5ccccc5o4)cc3[nH]2)cc1 | 1 | -4 | 20 | 5
O=C(Nc1cc2ccccc2oc1=O)c1ccccc1 | 0.3 | 67* | 48 | 55*
Cc1ccsc1/C=C/c1ccc2cccc(O)c2n1 | 0.8 | 23 | 29 | 9
Clc1ccccc1-c1nc(-c2cccnc2)no1 | 0.3 | 74* | 24 | 34
Cc1ccc(NC2=C/C(=N/S(=O)(=O)c3cccs3)c3ccccc3C2=O)cc1C | 0.9 | 7 | 12 | 26
CCOC(=O)c1cc2c(=Cc3ccc(N(C)C)cc3)c3ccccc3n2[n+]1C | x | x | x | 53*
N/C(=N\OC(=O)c1cccc(F)c1)c1ccccc1 | 0.1 | 91* | 20 | 74*
Cc1cc(CNC[C@H]2O[C@@H](n3cnc4c(N)ncnc43)[C@H](O)[C@@H]2O)no1 | x | x | x | -3
Nn1c(-c2cccs2)nc2sc3c(c2c1=O)CCCC3 | 0.5 | 45 | 28 | 41
COc1cc(/C=C/c2nc3ccccc3c(=O)[nH]2)cc(Cl)c1O | x | x | x | -1
COc1ccc(/C=C2/CCC(CN3CCOCC3)C2=O)cc1 (configuration not stated) | x | x | x | 80*
O=C(Nc1nnc(/N=C/c2ccco2)s1)c1ccc(F)cc1 | 0.6 | 39 | -1 | 50*
CC(C)c1ccc(NC(=O)Nc2nc(C(N)C3CCCCC3)cs2)cc1 (configuration not stated) | x | x | x | 88*
Cc1ccc(S(=O)(=O)NCCC(=O)Nc2ccc(Cl)c(Cl)c2)cc1 | 1.1 | -7 | 27 | -1
COc1ccc(C2C(C(=O)N3CCCCC3)c3ccccc3C(=O)N2C)cc1 (configuration not stated) | 1 | -4 | 1 | 43
CCOc1cc(C)nc(N2CCC(C(=O)NCC3CCCO3)CC2)n1 (configuration not stated) | x | x | x | -7
c1ccc2sc(Sc3ncnc4sccc34)nc2c1 | 0.4 | 64* | 13 | -13
O=C1C(Cl)=C(NCc2cccnc2)C(=O)c2ccccc21 | x | x | x | 80*
SMILES | FLuc stim CS | FLuc inh counter | PPC-1+TRAIL kill | TRAIL sens C8
O=C(OCc1ccccc1)c1ccc(NCc2cc(O)ccc2O)cc1 | x | x | x | 90*
CC(OC(=O)Cc1c[nH]c2ccccc12)C(=O)Nc1ccccc1F (configuration not stated) | x | x | x | 4
N=c1oc2cc(O)ccc2cc1C(=O)Nc1nc2ccccc2s1 | 0.3 | 75* | -9 | -2
CC(C)C(NS(=O)(=O)c1ccccc1)C(=O)OCc1cc([N+](=O)[O-])cc2c1OCOC2 (configuration not stated) | 1 | -2 | 16 | -10
COCC(=O)Nc1cc(C)cn(Cc2ccccc2Cl)c1=O | x | x | x | -20
C/C(=N/NC(=O)c1ccc2c(c1)OCO2)c1cccc(NC(=O)C(C)(C)C)c1 | 0.5 | 53* | 21 | 34
Clc1ccccc1/C=N/NC1=Nc2cccc3cccc1c23 | 0.7 | 31 | 33 | 40
CCC(C)c1ccccc1NC(=O)COC(=O)C1=COCCO1 (configuration not stated) | 1 | -3 | 17 | -10
O=C(/C=C/c1cccs1)Nc1nccs1 | 0.7 | 26 | 15 | 23
COc1cc(C2Nc3ccccc3C(=O)N2c2ccc3c(c2)OCCO3)ccc1OCC(C)C (configuration not stated) | 0.9 | 10 | 27 | 55*
COc1ccc(C(=O)Nc2nnc(-c3ccco3)s2)cc1 | 0.4 | 62* | 46 | 59*
CC(C)(C)NC(=O)C1(C)CCC(=O)N1C1CC1 (configuration not stated) | x | x | x | 6

Bioassay records from PubChem BioAssay.
